pEC50, pIC50, pKi: −log10 of the molar value.
What was measured:
[1] = biological target: T1, 5-hydroxytryptamine receptor 6 (Homo sapiens, UniProt P50406); experiment: Effective agonist concentration in cAMP release assay in HeLa cells expressing human 5-hydroxytryptamine 6 receptor; format: functional, cell-based
Outline: (§1)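 cAMP production read out across a range of ligand concentrations in HeLa cells stably transfected with the human 5-HT6 receptor, ligand given alone as agonist. EC50 and Emax each determined in triplicate.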

[2] = biological target: T1, 5-hydroxytryptamine receptor 6; experiment: Inhibition of [3H]LSD binding to human 5-hydroxytryptamine 6 receptor expressed in HeLa cells; format: cell-based
Outline: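 Competition binding against [3H]-LSD on cloned human 5-HT6 receptors stably expressed in HeLa cells. Ki determined in triplicate; single-point lines are % inhibition at 1000 nM.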

[3] = biological target: T1, 5-hydroxytryptamine receptor 6; experiment: Maximum percentage agonism of cAMP production in HeLa cells expressing human 5-hydroxytryptamine 6 receptor; format: functional, cell-based; outline: as §1
[4] = biological target: T1, 5-hydroxytryptamine receptor 6; experiment: Maximum percentage inhibition of 5-HT stimulated cAMP production in HeLa cells expressing 5-hydroxytryptamine 6 receptor; format: functional, cell-based
Outline: (§2)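 Antagonist mode: cAMP production in HeLa cells stably transfected with the human 5-HT6 receptor was stimulated with 5-HT, and inhibition was measured across a range of ligand concentrations. IC50 and Imax each determined in triplicate.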

[5] = biological target: T1, 5-hydroxytryptamine receptor 6; experiment: Inhibition of 5-HT stimulated cAMP production in HeLa cells expressing human 5-hydroxytryptamine 6 receptor; format: functional, cell-based; outline: as §2

T1 sequence (P50406 whole entry): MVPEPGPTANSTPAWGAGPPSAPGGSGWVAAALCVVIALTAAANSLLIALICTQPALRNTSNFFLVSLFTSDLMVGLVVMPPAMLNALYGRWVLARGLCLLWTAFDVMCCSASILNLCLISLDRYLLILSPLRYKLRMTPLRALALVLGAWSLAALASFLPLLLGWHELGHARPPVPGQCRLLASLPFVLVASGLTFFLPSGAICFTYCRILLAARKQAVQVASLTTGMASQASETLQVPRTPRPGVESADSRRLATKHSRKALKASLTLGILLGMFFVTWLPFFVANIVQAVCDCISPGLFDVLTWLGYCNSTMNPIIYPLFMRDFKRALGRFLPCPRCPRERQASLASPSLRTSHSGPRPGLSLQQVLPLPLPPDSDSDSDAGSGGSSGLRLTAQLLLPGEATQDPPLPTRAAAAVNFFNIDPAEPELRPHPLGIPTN

CN1CCC[C@@H]1Cc1c[nH]c2ccc(NS(=O)(=O)c3ccc(F)cc3)cc12 was tested, and the pEC50 [1] was 8.96, the pKi [2] was 9.00 and the Emax [3] was 85%.
Work on CN1CCC[C@H]1Cc1c[nH]c2ccc(NS(=O)(=O)c3ccc(Cl)c(Cl)c3)cc12 yielded a pKi [2] of 8.15.
In the case of CN1CCC[C@H]1Cc1c[nH]c2ccc(NS(=O)(=O)c3ccc(Br)cc3)cc12, the pKi [2] was 8.05, the Imax [4] was 85% and the pIC50 [5] was 8.80.
CC(C)c1ccc(S(=O)(=O)Nc2ccc3[nH]cc(C[C@@H]4CCCN4C)c3c2)cc1 showed a pKi [2] of 8.52, an Imax [4] of 76% and a pIC50 [5] of 7.68.
CN1CCC[C@@H]1Cc1c[nH]c2ccc(NS(=O)(=O)c3ccc(OC(F)(F)F)cc3)cc12 showed a pEC50 [1] of 8.54, a pKi [2] of 9.00 and an Emax [3] of 94%.
O=S(=O)(Nc1ccc2[nH]cc(C[C@H]3CCCN3)c2c1)c1ccc(Br)cc1 gave a pKi [2] of 8.52.
With CN1CCC[C@@H]1Cc1c[nH]c2ccc(NS(=O)(=O)c3ccccc3)cc12 the pKi [2] was 9.00.
With CN1CCC[C@H]1Cc1c[nH]c2ccc(NS(=O)(=O)c3cccc(C(F)(F)F)c3)cc12 the pKi [2] was 7.92, the Imax [4] was 78% and the pIC50 [5] was 7.85.
CC(C)c1ccc(S(=O)(=O)Nc2ccc3[nH]cc(C[C@H]4CCCN4C)c3c2)cc1 was tested, and the pKi [2] was 9.00.
Work on CN1CCC[C@@H]1Cc1c[nH]c2ccc(NS(=O)(=O)c3ccc(I)cc3)cc12 yielded a pEC50 [1] of 8.57, a pKi [2] of 9.52 and an Emax [3] of 72%.
Compound O=S(=O)(Nc1ccc2[nH]cc(C[C@H]3CCCN3)c2c1)c1ccccc1F has a pKi [2] of 8.40.
Cc1ccc(S(=O)(=O)Nc2ccc3[nH]cc(C[C@H]4CCCN4C)c3c2)cc1 showed a pEC50 [1] of 8.89, a pKi [2] of 9.00 and an Emax [3] of 79%.
In the case of CN1CCC[C@H]1Cc1c[nH]c2ccc(NS(=O)(=O)c3ccc4ccccc4c3)cc12, the pKi [2] was 9.00, the Imax [4] was 95% and the pIC50 [5] was 7.98.
In the case of CN1CCC[C@@H]1Cc1c[nH]c2ccc(NS(=O)(=O)c3ccc(C(F)(F)F)cc3)cc12, the pEC50 [1] was 8.35, the pKi [2] was 9.40 and the Emax [3] was 85%.
In the case of CN1CCC[C@H]1Cc1c[nH]c2ccc(NS(=O)(=O)c3ccc(OC(F)(F)F)cc3)cc12, the pEC50 [1] was 6.74, the pKi [2] was 8.10 and the Emax [3] was 68%. The Imax [4] was 85% and the pIC50 [5] was 7.59.
For O=S(=O)(Nc1ccc2[nH]cc(C[C@@H]3CCCN3)c2c1)c1ccc(F)cc1F, the pKi [2] was 6.88.
In the case of CN1CCC[C@H]1Cc1c[nH]c2ccc(NS(=O)(=O)c3cccc(Cl)c3)cc12, the pKi [2] was 7.96.
In the case of O=S(=O)(Nc1ccc2[nH]cc(C[C@@H]3CCCN3)c2c1)c1cccc(Cl)c1, the pKi [2] was 7.44.
CC(C)c1ccc(S(=O)(=O)Nc2ccc3[nH]cc(C[C@H]4CCCN4)c3c2)cc1 showed a pKi [2] of 9.00.
O=S(=O)(Nc1ccc2[nH]cc(C[C@H]3CCCN3)c2c1)c1cccc(Cl)c1 showed a pEC50 [1] of 9.00, a pKi [2] of 8.70 and an Emax [3] of 92%.
Compound O=S(=O)(Nc1ccc2[nH]cc(C[C@@H]3CCCN3)c2c1)c1ccc(Br)cc1 has a pKi [2] of 7.24.
O=S(=O)(Nc1ccc2[nH]cc(C[C@H]3CCCN3)c2c1)c1ccc(F)cc1 gave a pKi [2] of 8.40.
With CN1CCC[C@H]1Cc1c[nH]c2ccc(NS(=O)(=O)c3ccccc3Cl)cc12 the pKi [2] was 7.66.
With O=S(=O)(Nc1ccc2[nH]cc(C[C@H]3CCCN3)c2c1)c1ccccc1 the pEC50 [1] was 8.85, the pKi [2] was 8.40 and the Emax [3] was 73%.
For O=S(=O)(Nc1ccc2[nH]cc(C[C@H]3CCCN3)c2c1)c1ccc(I)cc1, the pKi [2] was 9.00.
Work on CN1CCC[C@@H]1Cc1c[nH]c2ccc(NS(=O)(=O)c3ccc(Cl)c(Cl)c3)cc12 yielded a pKi [2] of 9.00.
For O=S(=O)(Nc1ccc2[nH]cc(C[C@H]3CCCN3)c2c1)c1ccc(F)cc1F, the pEC50 [1] was 8.28, the pKi [2] was 8.10 and the Emax [3] was 78%.
Compound CN1CCC[C@@H]1Cc1c[nH]c2ccc(NS(=O)(=O)c3ccccc3F)cc12 has a pEC50 [1] of 8.89, a pKi [2] of 9.00 and an Emax [3] of 91%.
Compound COc1ccc(S(=O)(=O)Nc2ccc3[nH]cc(C[C@@H]4CCCN4C)c3c2)cc1 has a pKi [2] of 7.47.
In the case of CN1CCC[C@@H]1Cc1c[nH]c2ccc(NS(=O)(=O)c3ccc4ccccc4c3)cc12, the pKi [2] was 9.00.
O=S(=O)(Nc1ccc2[nH]cc(C[C@H]3CCCN3)c2c1)c1ccc(Cl)cc1 showed a pEC50 [1] of 8.35, a pKi [2] of 8.52 and an Emax [3] of 99%.
For O=S(=O)(Nc1ccc2[nH]cc(C[C@H]3CCCN3)c2c1)c1ccc(Cl)c(Cl)c1, the pKi [2] was 8.52.
Cc1ccc(S(=O)(=O)Nc2ccc3[nH]cc(C[C@H]4CCCN4)c3c2)cc1 was tested, and the pKi [2] was 8.40.
Cc1c(S(=O)(=O)Nc2ccc3[nH]cc(C[C@@H]4CCCN4C)c3c2)sc2ccc(Cl)cc12 showed a pKi [2] of 8.70, an Imax [4] of 91% and a pIC50 [5] of 8.96.
For O=S(=O)(Nc1ccc2[nH]cc(C[C@H]3CCCN3)c2c1)c1ccc(OC(F)(F)F)cc1, the pEC50 [1] was 8.38, the pKi [2] was 8.30 and the Emax [3] was 86%.
Compound COc1ccc(S(=O)(=O)Nc2ccc3[nH]cc(C[C@H]4CCCN4C)c3c2)cc1 has a pEC50 [1] of 8.66, a pKi [2] of 9.00 and an Emax [3] of 83%.
With CN1CCC[C@H]1Cc1c[nH]c2ccc(NS(=O)(=O)c3ccccc3Br)cc12 the pKi [2] was 8.30, the Imax [4] was 75% and the pIC50 [5] was 9.10.
O=S(=O)(Nc1ccc2[nH]cc(C[C@H]3CCCN3)c2c1)c1ccc(F)cc1Cl was tested, and the pKi [2] was 8.05.
For O=S(=O)(Nc1ccc2[nH]cc(C[C@H]3CCCN3)c2c1)c1cccc(C(F)(F)F)c1, the pEC50 [1] was 8.24, the pKi [2] was 8.40 and the Emax [3] was 77%.
With CN1CCC[C@@H]1Cc1c[nH]c2ccc(NS(=O)(=O)c3cccc(C(F)(F)F)c3)cc12 the pEC50 [1] was 8.49, the pKi [2] was 9.00 and the Emax [3] was 90%.
Compound Cc1noc(C)c1S(=O)(=O)Nc1ccc2[nH]cc(C[C@H]3CCCN3C)c2c1 has a pEC50 [1] of 9.10, a pKi [2] of 9.00 and an Emax [3] of 77%.
Compound COc1ccc(Cl)cc1S(=O)(=O)Nc1ccc2[nH]cc(C[C@@H]3CCCN3C)c2c1 has a pKi [2] of 7.62.
CN1CCC[C@H]1Cc1c[nH]c2ccc(NS(=O)(=O)c3ccc(F)cc3Cl)cc12 was tested, and the pKi [2] was 7.46.
In the case of CN1CCC[C@H]1Cc1c[nH]c2ccc(NS(=O)(=O)c3ccc(C(F)(F)F)cc3)cc12, the pKi [2] was 8.00, the Imax [4] was 78% and the pIC50 [5] was 7.67.
CN1CCC[C@H]1Cc1c[nH]c2ccc(NS(=O)(=O)c3ccccc3)cc12 showed a pKi [2] of 7.80.
